Bridge positions count the residues as written; N and C are the ends. Ends that are not written are not given here. Peptide text beside a SMILES is read from it.
Columns and labels:
p53:MDM2 = settings: read-out: inhibition of p53:MDM2; previously reported; cited from earlier work
[1] = Stability of peptides in human serum; assay type: in vitro ADME; settings: 25% (v/v) human serum, pH 7.5
Summary of the method: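 Peptide (50 μM final) was held 0, 1, 2, 4, 8 and 24 h in 25% (v/v) human serum in PBS (pH 7.5). Serum proteins were precipitated with ACN containing 2% TFA. The full-length peptide peak (MS-confirmed) was quantified by RP-HPLC at 215 nm as a percentage of 0 h recovery. A PBS-only incubation served as control. Single experiment, three technical replicates.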

MDM2 = MDM2 (Homo sapiens, UniProt Q00987); assay: Fluorescence polarization competition, F-pDI:MDM2; assay type: binding; settings: for IC50, inhibition of F-pDI:MDM2 interaction: fluorescence polarization, 10 nM F-pDI, 8 nM MDM2, Tris buffer, three technical replicates
MDMX = target: T1, MDMX (Homo sapiens, UniProt O15151); assay: Fluorescence polarization competition, F-pDI:MDMX; assay type: binding; settings: for IC50, inhibition of F-pDI:MDMX interaction: fluorescence polarization, 10 nM F-pDI, 45 nM MDMX, Tris buffer, three technical replicates
T1 sequence (O15151 1-490): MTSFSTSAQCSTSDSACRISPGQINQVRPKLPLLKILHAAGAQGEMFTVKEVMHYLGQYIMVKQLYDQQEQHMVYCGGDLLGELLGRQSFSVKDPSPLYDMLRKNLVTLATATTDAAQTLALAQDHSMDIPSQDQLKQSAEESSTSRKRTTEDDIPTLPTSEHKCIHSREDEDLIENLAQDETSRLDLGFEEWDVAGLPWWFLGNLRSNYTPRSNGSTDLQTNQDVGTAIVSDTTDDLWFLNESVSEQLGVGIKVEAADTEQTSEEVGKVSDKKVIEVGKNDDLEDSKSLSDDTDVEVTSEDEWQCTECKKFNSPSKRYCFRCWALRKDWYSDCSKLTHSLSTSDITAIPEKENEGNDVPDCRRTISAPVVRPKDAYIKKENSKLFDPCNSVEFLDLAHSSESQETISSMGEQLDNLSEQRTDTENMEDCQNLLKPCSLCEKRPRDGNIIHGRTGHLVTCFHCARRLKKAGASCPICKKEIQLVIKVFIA
Summary of the method: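 Competition fluorescence polarization with fluorescein-labeled pDI (p53 mimic) bound to MDMX, read at 489/515 nm. F-pDI:MDMX signal defined 0% inhibition and free F-pDI in Tris buffer 100%. Percent inhibition was taken from the change in polarization relative to F-pDI. IC50 came from Hill-fitted dose-response curves; three technical replicates.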

[2] = Cell toxicity, resazurin, HaCaT; assay type: cell-based; settings: human, HaCaT keratinocyte cells
Summary of the method: (§1)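 Peptides serially diluted (0.25–32 μM) and incubated 24 h at 37 °C, 5% CO2 with 5000 cells/well. HEK293 was grown in DMEM and HaCaT in RPMI with 2 mM L-glutamine and 10 mM sodium pyruvate, both with 10% FBS and penicillin/streptomycin. Resazurin-to-resorufin fluorescence was read at 560/585 nm. Triton X-100 (0.1%) set 100% and PBS 0% toxicity. CC50 came from Hill-fitted curves; three independent experiments.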

[3] = Cell toxicity, resazurin, HEK293; assay type: cell-based; settings: human, HEK293 embryonic kidney cells
Summary of the method: as §1

[4] = Cell toxicity, resazurin, PBMCs; assay type: cell-based; settings: human, peripheral blood mononuclear cells (PBMCs)
Summary of the method: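 Heparinized blood from healthy donors was diluted 1:1 with PBS, separated on Ficoll-Paque (1400 rpm, 30 min) and the interface layer washed three times in PBS. Cells (5000/well) received serially diluted peptide (0.25–32 μM) for 24 h at 37 °C, 5% CO2, then a resazurin read at 560/585 nm. Triton X-100 (0.1%) set 100%, PBS 0%. CC50 came from a Hill fit; single experiment, three donors.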

RBC hemolysis = assay type: cell-based; settings: human, red blood cells (RBCs), 0.25% v/v
Summary of the method: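 Donor RBCs were pelleted (4000 rpm, 1 min) and washed three times in PBS. Peptides diluted in PBS (0.25–32 μM) were incubated with RBCs (0.25% v/v final) for 1 h at 37 °C. After pelleting, supernatant A415 gave released hemoglobin. Triton X-100 (0.1% final) set 100% and PBS 0% hemolysis. Single experiment, RBCs from three donors.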

MM96L cells = assay: Live-cell confocal microscopy, intracellular location, MM96L; assay type: cell-based, human; settings: spinning disc confocal, serum-free media, 1 and 4 μM cPF4PD-A488, 6 μM PF4P_pDI-A488, 1 μM cPF4Pext_pDI-A488
Summary of the method: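 MM96L cells were grown in RPMI with 2 mM L-glutamine, 10 mM sodium pyruvate and 10% FBS, and plated at 16 000 per chamber-slide well overnight (37 °C, 5% CO2). Cells were washed into serum-free medium and stained with MitoTracker Red (100 nM final, 5 min). Medium was then replaced with Alexa Fluor 488-labeled peptide in serum-free medium. Cells were imaged live over time at 37 °C, 5% CO2.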

MM96L melanoma cells = assay: Cell toxicity, resazurin, MM96L; assay type: cell-based, human; settings: p53 WT, 24 h, 0.25–32 μM peptide, mean ± SD, three independent experiments
Summary of the method: (§2)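 5000 cells/well were exposed to serially diluted peptide (0.25–32 μM) for 24 h at 37 °C, 5% CO2. Viability was read by resazurin-to-resorufin fluorescence (ex 560, em 585 nm), with 0.1% Triton X-100 set as 100% toxicity and PBS as 0%. CC50 came from a Hill-slope saturation fit. Mean ± SD of three independent experiments on different days.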

MCF7 breast cancer cells = assay: Cell toxicity, resazurin, MCF7; assay type: cell-based, human; settings: p53 WT, 24 h, 0.25–32 μM peptide, mean ± SD, three independent experiments
Summary of the method: as §2

[5] = tested on: HeLa cervical cancer cells; assay: Cell toxicity, resazurin, HeLa; assay type: cell-based, human; settings: cervix, p53 WT (rep), 24 h, 0.25–32 μM peptide, mean ± SD, three independent experiments
Summary of the method: as §2

[6] = tested on: panel of cancerous and noncancerous cell lines, PBMCs and RBCs; assay: Cytotoxic activity across the panel of cell lines; assay type: cell-based, human; settings: 24 h, resazurin (RBC 1 h hemolysis)
Summary of the method: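 Cell lines and PBMCs (Ficoll-separated from PBS-diluted heparinized blood, PBS-washed) were read by 24 h resazurin fluorescence; PBMC data came from one experiment with three donors. RBCs were washed in PBS, then incubated at 0.25% v/v with peptide in PBS for 1 h at 37 °C. After pelleting, supernatant A415 gave hemoglobin release, with 0.1% Triton X-100 as 100% and PBS as 0%.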

[7] = tested on: HCT116 colorectal cancer cells; assay: Cell toxicity, resazurin, HCT116; assay type: cell-based, human; settings: p53 WT, 24 h, 0.25–32 μM peptide, mean ± SD, three independent experiments
Summary of the method: as §2

MDA-MB-231 cells [8] = assay: Internalization of labeled peptides, flow cytometry, MDA-MB-231; assay type: cell-based, human; settings: read-out: FC50 (peptide concentration to detect fluorescence in 50% of cells), MDA-MB-231, 1 h, serum free medium, 0.06–2 μM labeled peptide, 10 000 cells, at least two independent experiments
Summary of the method: (§3)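 Cells were grown in DMEM with 10% FBS and seeded at 10^5 per well overnight (37 °C, 5% CO2). Serial dilutions of Alexa Fluor 488-labeled peptide in serum-free medium were added for 1 h, then cells were harvested. Flow cytometry used ex 488 nm/em 530/30 nm at 330 V, and readings were repeated after Trypan Blue quench (0.02% w/v final). % fluorescent cells was taken above the no-peptide threshold, and FC50 was fitted by Hill equation.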

MCF7 cells = assay: Internalization of labeled peptides, flow cytometry, MCF7; assay type: cell-based, human; settings: read-out: FC50 (peptide concentration to detect fluorescence in 50% of cells), MCF7, 1 h, serum free medium, 0.06–2 μM labeled peptide, 10 000 cells, at least two independent experiments
Summary of the method: as §3

MDA-MB-231 cells [9] = assay: Live-cell confocal microscopy, intracellular location, MDA-MB-231; assay type: cell-based, human; settings: spinning disc confocal, serum-free media, 4 μM (sub-lethal)

MDM2, sequence (Q00987 whole entry): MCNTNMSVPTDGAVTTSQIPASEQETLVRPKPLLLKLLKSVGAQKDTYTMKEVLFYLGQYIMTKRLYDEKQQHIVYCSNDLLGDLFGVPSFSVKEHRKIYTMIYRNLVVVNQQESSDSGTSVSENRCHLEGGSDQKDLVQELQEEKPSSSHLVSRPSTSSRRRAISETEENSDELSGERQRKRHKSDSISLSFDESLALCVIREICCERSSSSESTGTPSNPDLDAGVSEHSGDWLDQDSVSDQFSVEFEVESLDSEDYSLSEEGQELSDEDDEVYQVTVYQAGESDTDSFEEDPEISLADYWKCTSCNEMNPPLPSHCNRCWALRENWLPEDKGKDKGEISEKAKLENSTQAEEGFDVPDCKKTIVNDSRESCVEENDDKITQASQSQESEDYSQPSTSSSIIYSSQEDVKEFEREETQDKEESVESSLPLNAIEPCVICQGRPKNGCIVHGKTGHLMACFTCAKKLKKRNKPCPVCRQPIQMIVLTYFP

CC[C@H](C)[C@@H]1NC(=O)[C@H](CCCCN)NC(=O)[C@H](CCCCN)NC(=O)[C@H](Cc2ccc(O)cc2)NC(=O)[C@H](CC(C)C)NC(=O)[C@@H]2CCCN2C(=O)CNC(=O)CNC(=O)[C@@H](N)CSSC[C@@H](C(=O)N[C@@H](CCC(=O)O)C(=O)N[C@@H](CO)C(N)=O)NC(=O)[C@H](CC(C)C)NC(=O)[C@H](CCCCN)NC(=O)[C@H](CCCCN)NC(=O)[C@H]([C@@H](C)CC)NC(=O)[C@H]([C@@H](C)CC)NC(=O)[C@H](CCCCN)NC(=O)[C@H](CCCCN)NC(=O)[C@H](Cc2ccc(O)cc2)NC(=O)[C@H](CC(C)C)NC(=O)[C@@H]2CCCN2C(=O)[C@H](C)NC(=O)CNC(=O)CNC(=O)[C@H](CO)NC(=O)CNC(=O)CNC(=O)[C@H](CO)NC(=O)[C@H](CCC(=O)O)NC(=O)[C@H](CC(C)C)NC(=O)[C@H](CC(C)C)NC(=O)[C@H](CCCCN)NC(=O)[C@H](CCCCN)NC(=O)[C@H]([C@@H](C)CC)NC1=O [cPF4PD] (H-CGGPLYKKIIKKLLESGGSGGAPLYKKIIKKLCES-NH2; disulfide 1-33)
remaining at 24 h, 50 μM [1]: ~75%
IC50, inhibition of F-pDI:MDM2 interaction (MDM2): did not inhibit
IC50, inhibition of F-pDI:MDMX interaction (MDMX): did not inhibit
CC50 at 24 h [2]: 9.1 ± 0.7 µM
CC50 at 24 h [3]: > 32 µM
CC50 at 24 h [4]: 9.1 ± 1.3 µM
HC50 at 1 h (RBC hemolysis): > 64 µM

A488 GCGGPLYKKIIKKLLESIIKKGGXGGSGGLTFEHYWAQLTGGC* (disulfide) [cPF4Pext_pDI-A488]
intracellular location, MM96L (MM96L cells): enter directly into the cell cytoplasm

A488 LQAPLTFEHYWALLTSGGXGGAPLYKKIIKKLLES* [PF4P_pDI-A488]
intracellular location, MM96L (MM96L cells): enter directly into the cell cytoplasm

APLYKKIIKKLLES-NH2 [PF4P]
CC50, MM96L (MM96L melanoma cells): >32 µM
CC50 at 24 h [2]: > 32 µM
CC50, MCF7 (MCF7 breast cancer cells): >32 µM
CC50, HeLa [5]: >32 µM
CC50 at 24 h [3]: > 32 µM
CC50 at 24 h [4]: > 32 µM
HC50 at 1 h (RBC hemolysis): > 64 µM
cytotoxic activity against the tested cells [6]: not active against any of the tested cells

CGGPLYKKIIKKLLESIIKKGGSGGSGGLTFEHYWAQLTGGC-NH2 (disulfide 1-42) [cPF4Pext_pDI]
IC50 (MDMX): 0.08 µM
CC50, MM96L (MM96L melanoma cells): 2.5 ± 0.1 µM
CC50 at 24 h [2]: 7.2 ± 0.3 µM
CC50, MCF7 (MCF7 breast cancer cells): 18.6 ± 2.0 µM
CC50, HeLa [5]: ∼32 ± 5 μM
CC50, HCT116 [7]: 11.7 ± 0.9 µM
CC50 at 24 h [3]: 19.1 ± 0.5 µM
CC50 at 24 h [4]: 4.3 ± 0.4 µM
HC50 at 1 h (RBC hemolysis): > 64 µM

CQAPLYKKIIKKLLESGGSGGAPLYKKIIKKLLCES* A488 (sidechain bridge or staple) [cPF4PD-A488]
EC50 (MDA-MB-231 cells [8]): 0.16 µM
EC50 (MCF7 cells): 0.65 µM
intracellular location, MM96L (MM96L cells): enter directly into the cell cytoplasm
intracellular location, MDA-MB-231 (MDA-MB-231 cells [9]): entry of the labeled peptide into the cytoplasm was observed within two hours

LQAPLTFEHYWALLTSGGSGGAPLYKKIIKKLLES-NH2 [PF4P_pDI]
remaining at 24 h, 50 μM [1]: 60%
inhibition at 0.001 µM (MDM2; read-out: inhibition of F-pDI binding to MDM2): > 50%
inhibition at 0.001 µM (MDMX; read-out: inhibition of F-pDI binding to MDMX): > 50%
CC50, MM96L (MM96L melanoma cells): 13.2 ± 0.7 µM
CC50 at 24 h [2]: 17.1 ± 1.6 µM
CC50, MCF7 (MCF7 breast cancer cells): >32 µM
CC50, HeLa [5]: >32 µM
CC50, HCT116 [7]: 25.5 ± 2.1 µM
CC50 at 24 h [3]: 27.5 ± 2.3 µM
CC50 at 24 h [4]: > 32 µM
HC50 at 1 h (RBC hemolysis): > 64 µM

LQAPLYKKIIKKLLESGGSGGAPLYKKIIKKLLES-NH2 [PF4PD]
remaining at 24 h, 50 μM [1]: 20%
IC50, inhibition of F-pDI:MDM2 interaction (MDM2): did not inhibit
IC50, inhibition of F-pDI:MDMX interaction (MDMX): did not inhibit
CC50, MM96L (MM96L melanoma cells): 1.6 ± 0.1 µM
CC50 at 24 h [2]: 4.3 ± 0.2 µM
CC50, MCF7 (MCF7 breast cancer cells): 17.6 ± 2.0 µM
CC50, HeLa [5]: 17.2 ± 2.2 µM
CC50, HCT116 [7]: 4.8 ± 0.8 µM
CC50 at 24 h [3]: 13.7 ± 2.2 µM
CC50 at 24 h [4]: 14 ± 0.9 µM
HC50 at 1 h (RBC hemolysis): > 64 µM

— publication PMC8386104 (RSC Chemical Biology, 2020)
